The source of these data is ChEMBL document CHEMBL1127031, “Development of high-affinity 5-HT3 receptor antagonists. Structure-affinity relationships of novel 1,7-annelated indole derivatives” (J Med Chem, 1993).

By Ki is commonly meant the dissociation constant of the complex between target and ligand, obtained from inhibition or displacement.

For test [1], the target named is GABA-A receptor; anion channel. Description: Displacement of [3H]- Diazepam from rat GABA-A benzodiazepine receptor. In kind it is protein-complex assay. The essentials:
(§1)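 Radioligand displacement on membrane preparations with glass-fibre filtration and liquid scintillation counting of tritium after overnight equilibration. Four to six test concentrations were used. IC50 came from log-probit linear regression. Ki = IC50/(1 + S/Kd), where S is the [3H]label concentration. Ki is the mean of at least three independent experiments run on different days with different membrane preparations.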

The target of test [2] is T1, Voltage-gated L-type calcium channel (Rattus norvegicus, UniProt P22002+Q02485+P27732). Description: Inhibition of [3H]nitrendipine binding to L-type calcium channel dihydropyridine site of rat brain. An outline of the steps:
(§2)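 Radioligand displacement on tissue membrane suspensions, with 4–6 concentrations of unlabeled test drug. Bound label was collected on GF/B glass-fibre filters, equilibrated overnight in scintillant, and counted for tritium. […] Ki = IC50/(1 + S/Kd), where S is the label concentration. Each value is the mean of ≥3 independent experiments on different days with different membrane preparations.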

For test [3], the target named is T1, Voltage-gated L-type calcium channel. Description: Inhibition of [3H]D-888 binding to L-type calcium channel verapamil site of rat brain. The essentials: as §2
The target in test [4] is Cholecystokinin receptor type A (Rattus norvegicus, UniProt P30551). Description: The binding affinity was measured on cholecystokinin type A receptor using [3H]- CCK-8 as radioligand.
Cholecystokinin receptor type A, sequence (P30551 whole entry): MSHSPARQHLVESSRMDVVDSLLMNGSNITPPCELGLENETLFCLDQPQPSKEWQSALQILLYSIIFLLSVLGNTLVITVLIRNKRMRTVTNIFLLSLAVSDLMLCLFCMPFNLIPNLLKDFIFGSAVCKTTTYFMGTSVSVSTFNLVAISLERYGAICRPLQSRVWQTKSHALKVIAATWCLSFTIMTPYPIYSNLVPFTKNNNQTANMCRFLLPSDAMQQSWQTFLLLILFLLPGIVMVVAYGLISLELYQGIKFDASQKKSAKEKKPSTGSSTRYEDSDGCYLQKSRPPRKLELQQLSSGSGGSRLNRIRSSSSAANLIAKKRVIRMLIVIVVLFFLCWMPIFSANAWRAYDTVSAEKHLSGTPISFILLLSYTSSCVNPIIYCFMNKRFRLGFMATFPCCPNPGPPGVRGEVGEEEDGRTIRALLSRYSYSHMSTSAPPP
Test [5] addresses Gastrin/cholecystokinin type B receptor (Rattus norvegicus, UniProt P30553). Description: The binding affinity was measured on cholecystokinin type B receptor using [3H]- CCK-8 as radioligand.
Another test deals with D(1A) dopamine receptor (Rattus norvegicus, UniProt P18901). Description: The binding affinity was measured on dopamine receptor D1 using [3H]- dopamine as radioligand.
D(1A) dopamine receptor, sequence (P18901 whole entry): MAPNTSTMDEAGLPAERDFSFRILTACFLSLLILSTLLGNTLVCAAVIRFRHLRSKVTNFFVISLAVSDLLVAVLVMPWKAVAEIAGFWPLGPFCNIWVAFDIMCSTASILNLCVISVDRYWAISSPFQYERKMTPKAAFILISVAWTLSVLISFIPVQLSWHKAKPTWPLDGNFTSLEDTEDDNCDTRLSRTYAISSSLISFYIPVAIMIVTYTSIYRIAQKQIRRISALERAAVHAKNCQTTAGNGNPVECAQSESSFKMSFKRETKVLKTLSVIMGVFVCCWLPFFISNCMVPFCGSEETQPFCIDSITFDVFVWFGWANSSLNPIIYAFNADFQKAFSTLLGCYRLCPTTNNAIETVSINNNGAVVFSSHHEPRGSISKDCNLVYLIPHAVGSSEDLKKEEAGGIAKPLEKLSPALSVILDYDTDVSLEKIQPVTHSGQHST
Another test deals with D(2) dopamine receptor (Rattus norvegicus, UniProt P61169). Description: The binding affinity was measured on dopamine receptor D2 using [3H]- spiperone as radioligand.
D(2) dopamine receptor, sequence (P61169 whole entry): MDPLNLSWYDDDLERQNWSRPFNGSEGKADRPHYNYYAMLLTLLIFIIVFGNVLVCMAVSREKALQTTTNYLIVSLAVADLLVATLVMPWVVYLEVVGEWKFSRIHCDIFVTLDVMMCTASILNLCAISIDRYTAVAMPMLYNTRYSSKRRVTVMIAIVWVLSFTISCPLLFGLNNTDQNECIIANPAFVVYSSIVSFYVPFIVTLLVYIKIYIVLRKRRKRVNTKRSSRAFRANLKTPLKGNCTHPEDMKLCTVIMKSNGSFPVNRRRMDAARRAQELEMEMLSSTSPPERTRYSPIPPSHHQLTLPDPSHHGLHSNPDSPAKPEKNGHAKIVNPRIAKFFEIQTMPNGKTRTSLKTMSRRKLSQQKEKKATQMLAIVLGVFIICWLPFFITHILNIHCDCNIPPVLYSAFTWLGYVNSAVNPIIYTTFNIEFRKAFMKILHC
Test [6] deals with GABA-A receptor; anion channel. Description: Displacement of [3H]DH-muscimol from rat GABA-A receptor. In kind it is protein-complex assay. An outline of the steps: as §1
In general terms: Displacement assays read how much labelled ligand stays bound in the presence of the test substance.

The target in a further test is Histamine H1 receptor (Rattus norvegicus, UniProt P31390). Description: The binding affinity was measured on histamine H1 receptor using [3H]- mepyramine as radioligand.
The target in a further test is Histamine H3 receptor (Rattus norvegicus, UniProt Q9QYN8). Description: The binding affinity was measured on histamine H3 receptor using [3H]- N-Me-histam as radioligand.
For test [7], the target named is Muscarinic acetylcholine receptor M2 (Rattus norvegicus, UniProt P10980). Description: The binding affinity was measured on muscarine M2 receptor using [3H]- N-Me-SCOPOL as radioligand. The essentials: as §2
Muscarinic acetylcholine receptor M2, sequence (P10980 whole entry): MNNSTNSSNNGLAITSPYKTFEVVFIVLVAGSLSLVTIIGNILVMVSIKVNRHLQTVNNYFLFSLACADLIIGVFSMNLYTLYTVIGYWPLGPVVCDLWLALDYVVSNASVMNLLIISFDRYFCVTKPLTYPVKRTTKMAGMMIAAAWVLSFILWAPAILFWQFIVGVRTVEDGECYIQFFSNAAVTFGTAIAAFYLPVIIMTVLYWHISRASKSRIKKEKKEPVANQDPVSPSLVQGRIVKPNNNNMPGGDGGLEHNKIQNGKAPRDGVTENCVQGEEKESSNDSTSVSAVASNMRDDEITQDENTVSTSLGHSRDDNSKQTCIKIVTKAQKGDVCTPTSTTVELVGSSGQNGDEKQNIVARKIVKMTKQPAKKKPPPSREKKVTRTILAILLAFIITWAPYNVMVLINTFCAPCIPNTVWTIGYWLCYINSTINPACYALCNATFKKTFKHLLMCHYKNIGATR
Test [8] addresses Muscarinic acetylcholine receptor M1 (Rattus norvegicus, UniProt P08482). Description: The binding affinity was measured on muscarine M1 receptor using [3H]- pirenzepine as radioligand.
Test [9] addresses Glutamate receptor ionotropic, NMDA 2C (Rattus norvegicus, UniProt Q00961). Description: The binding affinity was measured on NMDA receptor using [3H]- CGS-19755 as radioligand.
Test [10] in a line: The binding affinity was measured on Na+2(BTX)brain receptor using [3H]- batrachotox as radioligand. More on the design: species or system Rattus norvegicus.
The species entered for test [11] is Rattus norvegicus. Description: Dose of antagonist which inhibits the by the 2-Me-5-HT induced slowing of the heart rate by 10 beats/5 s. In kind it is functional. An outline of the steps:
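Von Bezold-Jarisch reflex test in unrestrained conscious rats, with the compound given orally. The bradycardia (slowing of heart rate) was induced by 2-Me-5-HT. The value is the antagonist dose that reduces this slowing by 10 beats/5 s.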

For test [12], the species on record is Rattus norvegicus. Description: The pA2 is the negative logarithm of the molar concentration of an antagonist which necessitates the doubling of the agonist dose to couteract the effect of that antagonist and restore the original response was measured in rat isolated vagus nerve test. The test is classed as functional. The settings on record: read-out: pA2 (converted).

Test [13] addresses Thyrotropin-releasing hormone receptor (Rattus norvegicus, UniProt Q01717). Description: The binding affinity was measured on TRH receptor using [3H]- MeTRH as radioligand.
A further test has as its target Adrenergic receptor beta (Rattus norvegicus, UniProt P18090+P10608+P26255). Description: The binding affinity was measured on beta-1,2-adrenergic receptor using [3H]- DHA as radioligand. In kind it is protein assay.
Test [14] can be described thus: The binding affinity was measured on glycine strych. ins receptor using [3H]- 5,7-diClkyn.acid as radioligand. More on the design: species or system Rattus norvegicus.
Test [15] concerns the target Delta-type opioid receptor (Rattus norvegicus, UniProt P33533). Description: The binding affinity was measured on delta-opiate receptor using [3H]- dadle as radioligand.
Test [16] has as its target Alpha-2A adrenergic receptor (Rattus norvegicus, UniProt P22909). Description: The binding affinity was measured on alpha-2-adrenergic receptor using [3H]- clonidine as radioligand.
Test [17] has as its target Kappa-type opioid receptor (Rattus norvegicus, UniProt P34975). Description: The binding affinity was measured on kappa-opiate receptor using [3H]- EKC as radioligand.
The target of test [18] is Interleukin-6 receptor subunit alpha (Rattus norvegicus, UniProt P22273). Description: The binding affinity was measured on […] receptor using [3H]- IL-6 as radioligand. The essentials:
as §2

Test [19] is described as follows: The binding affinity was measured on melatonin receptor using [3H]- 2-iodo-melat as radioligand.
Another test deals with Mu-type opioid receptor (Rattus norvegicus, UniProt P33535). Description: The binding affinity was measured on mu-opiate receptor using [3H]- naloxone as radioligand.
Mu-type opioid receptor, sequence (P33535 whole entry): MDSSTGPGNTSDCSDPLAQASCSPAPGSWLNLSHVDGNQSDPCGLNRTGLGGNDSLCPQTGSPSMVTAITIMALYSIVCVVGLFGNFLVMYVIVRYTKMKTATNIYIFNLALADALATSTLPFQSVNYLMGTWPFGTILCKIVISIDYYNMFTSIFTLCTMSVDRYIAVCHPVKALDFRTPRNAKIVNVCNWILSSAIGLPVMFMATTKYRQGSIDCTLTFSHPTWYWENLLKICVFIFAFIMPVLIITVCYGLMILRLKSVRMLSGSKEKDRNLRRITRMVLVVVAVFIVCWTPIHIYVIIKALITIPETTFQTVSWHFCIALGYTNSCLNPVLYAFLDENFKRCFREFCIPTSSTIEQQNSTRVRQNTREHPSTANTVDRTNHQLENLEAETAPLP
Test [20] concerns the target Muscarinic acetylcholine receptor M3 (Rattus norvegicus, UniProt P08483). Description: The binding affinity was measured on muscarine M3 receptor using [3H]- N-Me-SCOPOL as radioligand.
Test [21] deals with Sigma non-opioid intracellular receptor 1 (Rattus norvegicus, UniProt Q9R0C9). Description: The binding affinity was measured on sigma receptor using [3H]- (+)-3-PPP as radioligand.
Sigma non-opioid intracellular receptor 1, sequence (Q9R0C9 whole entry): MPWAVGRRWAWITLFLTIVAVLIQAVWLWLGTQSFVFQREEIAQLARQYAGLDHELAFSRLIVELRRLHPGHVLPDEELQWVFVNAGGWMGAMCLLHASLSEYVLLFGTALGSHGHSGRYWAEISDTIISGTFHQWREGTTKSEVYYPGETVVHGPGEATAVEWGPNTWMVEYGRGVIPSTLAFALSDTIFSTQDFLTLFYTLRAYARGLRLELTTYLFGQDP
Test [22] is described as follows: The binding affinity was measured on substance P as radioligand. The arrangement: species or system Rattus norvegicus.
The next test is filed under the species Mus musculus. Description: Lowest effective dose affecting behavioral parameter in at least half of the animals.
The target in the next test is D(3) dopamine receptor (Rattus norvegicus, UniProt P19020). Description: The binding affinity was measured on dopamine receptor D3 using [3H]- spiperone as radioligand.
The species named for a further test is Cavia porcellus. Description: The pA2 is the negative logarithm of the molar concentration of an antagonist which necessitates the doubling of the agonist dose to couteract the effect of that antagonist and restore the original response was measured in guinea pig isolated ileu m test.
Test [23] has as its target T2, Serotonin 3 (5-HT3) receptor (Rattus norvegicus, UniProt P35563+Q9JJ16).
T2 sequence (P35563 whole entry): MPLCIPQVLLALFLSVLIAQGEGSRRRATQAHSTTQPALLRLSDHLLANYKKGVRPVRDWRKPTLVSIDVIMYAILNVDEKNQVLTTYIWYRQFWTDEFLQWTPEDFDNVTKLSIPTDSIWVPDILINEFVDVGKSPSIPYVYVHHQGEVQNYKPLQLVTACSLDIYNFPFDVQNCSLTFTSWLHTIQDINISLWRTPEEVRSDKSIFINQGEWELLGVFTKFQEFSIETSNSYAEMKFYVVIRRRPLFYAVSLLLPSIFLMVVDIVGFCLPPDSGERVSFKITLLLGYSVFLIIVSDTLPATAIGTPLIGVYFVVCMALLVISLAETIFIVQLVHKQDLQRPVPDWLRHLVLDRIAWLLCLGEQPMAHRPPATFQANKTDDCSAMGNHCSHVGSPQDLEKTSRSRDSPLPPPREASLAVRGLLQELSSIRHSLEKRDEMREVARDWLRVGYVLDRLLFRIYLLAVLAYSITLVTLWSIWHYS
T2 sequence (Q9JJ16 whole entry): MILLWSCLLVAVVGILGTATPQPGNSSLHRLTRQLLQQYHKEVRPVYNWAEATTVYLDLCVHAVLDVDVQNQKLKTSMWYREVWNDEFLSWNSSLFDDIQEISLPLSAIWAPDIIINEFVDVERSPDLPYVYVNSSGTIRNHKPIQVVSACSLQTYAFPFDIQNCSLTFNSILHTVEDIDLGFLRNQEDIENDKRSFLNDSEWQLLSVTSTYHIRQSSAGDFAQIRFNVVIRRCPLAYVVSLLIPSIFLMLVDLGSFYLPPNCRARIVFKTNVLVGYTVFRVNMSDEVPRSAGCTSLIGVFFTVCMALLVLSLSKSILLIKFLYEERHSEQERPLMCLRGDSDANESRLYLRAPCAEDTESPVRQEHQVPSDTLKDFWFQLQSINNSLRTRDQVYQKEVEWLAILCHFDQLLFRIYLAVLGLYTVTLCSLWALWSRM
Description: Displacement of [3H]GR-65630 binding to 5-hydroxytryptamine 3 receptor in rat brain cortical membranes. In kind it is cell membranes, Membrane. An outline of the steps: as §1

Molecules are shown by their SMILES.

Delta-type opioid receptor, sequence (P33533 whole entry): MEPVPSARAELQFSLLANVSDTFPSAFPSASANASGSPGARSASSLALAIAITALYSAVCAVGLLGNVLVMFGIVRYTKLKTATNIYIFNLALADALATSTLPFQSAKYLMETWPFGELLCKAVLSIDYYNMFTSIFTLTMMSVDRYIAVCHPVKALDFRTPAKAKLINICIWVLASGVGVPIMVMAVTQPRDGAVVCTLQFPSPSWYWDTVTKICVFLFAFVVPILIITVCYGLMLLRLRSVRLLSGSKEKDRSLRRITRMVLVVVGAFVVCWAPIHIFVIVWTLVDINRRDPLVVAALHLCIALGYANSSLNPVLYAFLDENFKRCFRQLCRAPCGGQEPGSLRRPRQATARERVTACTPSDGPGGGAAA
Alpha-2A adrenergic receptor, sequence (P22909 whole entry): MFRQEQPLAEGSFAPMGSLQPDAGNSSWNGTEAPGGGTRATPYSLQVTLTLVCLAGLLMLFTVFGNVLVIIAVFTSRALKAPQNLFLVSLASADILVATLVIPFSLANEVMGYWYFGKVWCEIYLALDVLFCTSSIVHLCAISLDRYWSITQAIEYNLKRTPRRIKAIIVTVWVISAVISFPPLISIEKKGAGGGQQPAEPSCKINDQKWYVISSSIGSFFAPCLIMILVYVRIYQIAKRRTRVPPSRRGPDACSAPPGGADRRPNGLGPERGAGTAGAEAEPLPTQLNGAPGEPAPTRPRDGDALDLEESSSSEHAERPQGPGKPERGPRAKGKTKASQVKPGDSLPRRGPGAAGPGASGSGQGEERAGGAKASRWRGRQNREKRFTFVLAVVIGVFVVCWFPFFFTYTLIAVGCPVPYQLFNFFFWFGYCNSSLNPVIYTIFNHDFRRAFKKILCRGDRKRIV
Kappa-type opioid receptor, sequence (P34975 whole entry): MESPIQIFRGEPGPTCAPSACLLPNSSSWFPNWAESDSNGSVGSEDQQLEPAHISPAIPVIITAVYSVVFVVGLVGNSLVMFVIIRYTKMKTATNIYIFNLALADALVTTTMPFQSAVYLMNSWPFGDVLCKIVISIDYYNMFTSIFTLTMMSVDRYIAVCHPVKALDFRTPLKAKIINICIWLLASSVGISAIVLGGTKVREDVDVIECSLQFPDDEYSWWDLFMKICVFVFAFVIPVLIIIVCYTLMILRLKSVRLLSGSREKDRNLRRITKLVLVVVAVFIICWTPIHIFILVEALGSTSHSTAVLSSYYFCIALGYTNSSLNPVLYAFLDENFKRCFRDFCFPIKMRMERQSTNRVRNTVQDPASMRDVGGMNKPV
Glutamate receptor ionotropic, NMDA 2C, sequence (Q00961 whole entry): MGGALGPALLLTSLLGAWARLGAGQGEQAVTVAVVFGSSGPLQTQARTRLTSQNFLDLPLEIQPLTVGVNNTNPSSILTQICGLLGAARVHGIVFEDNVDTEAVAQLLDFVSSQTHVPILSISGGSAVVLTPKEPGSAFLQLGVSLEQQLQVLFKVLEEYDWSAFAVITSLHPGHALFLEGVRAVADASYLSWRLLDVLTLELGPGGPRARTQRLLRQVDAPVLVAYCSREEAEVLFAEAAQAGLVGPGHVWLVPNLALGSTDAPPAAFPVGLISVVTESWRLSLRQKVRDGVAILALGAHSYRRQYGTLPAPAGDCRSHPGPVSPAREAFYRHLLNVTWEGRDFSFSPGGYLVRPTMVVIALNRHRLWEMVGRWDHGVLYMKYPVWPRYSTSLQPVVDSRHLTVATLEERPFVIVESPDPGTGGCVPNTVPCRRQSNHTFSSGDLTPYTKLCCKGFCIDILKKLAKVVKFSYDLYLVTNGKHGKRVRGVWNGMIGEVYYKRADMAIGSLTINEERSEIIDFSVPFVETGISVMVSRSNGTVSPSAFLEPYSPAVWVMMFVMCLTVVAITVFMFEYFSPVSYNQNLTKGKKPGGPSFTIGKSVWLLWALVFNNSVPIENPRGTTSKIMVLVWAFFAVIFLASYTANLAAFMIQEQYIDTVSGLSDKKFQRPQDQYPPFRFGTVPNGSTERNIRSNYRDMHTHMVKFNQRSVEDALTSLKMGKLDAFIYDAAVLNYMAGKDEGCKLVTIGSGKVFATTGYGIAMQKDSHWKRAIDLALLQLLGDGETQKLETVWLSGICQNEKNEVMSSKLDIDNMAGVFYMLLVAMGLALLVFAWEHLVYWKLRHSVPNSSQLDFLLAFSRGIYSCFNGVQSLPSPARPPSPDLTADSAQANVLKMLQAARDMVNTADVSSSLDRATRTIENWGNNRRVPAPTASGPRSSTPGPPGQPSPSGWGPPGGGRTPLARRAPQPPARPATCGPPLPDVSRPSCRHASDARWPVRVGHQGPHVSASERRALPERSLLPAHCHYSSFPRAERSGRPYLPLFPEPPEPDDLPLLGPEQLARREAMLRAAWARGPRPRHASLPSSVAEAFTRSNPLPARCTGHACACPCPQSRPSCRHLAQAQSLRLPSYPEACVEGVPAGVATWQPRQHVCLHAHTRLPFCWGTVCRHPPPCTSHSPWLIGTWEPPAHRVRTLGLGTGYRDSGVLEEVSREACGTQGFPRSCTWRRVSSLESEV

For the compound `Cc1nccn1C[C@H]1CCc2c(c3cccc4c3n2CCC4)C1=O` [CILANSETRON], the inhibition constant (Ki) in [1] was greater than 10 µM; in [2] it was greater than 10 µM; in test [3], 5.4 µM; in test [4], greater than 10 µM; in test [5] it was greater than 10 µM; at D(1A) dopamine receptor, greater than 10 µM. The Ki at D(2) dopamine receptor is greater than 10 µM; in test [6], greater than 10 µM; on Histamine H1 receptor it was 6.5 µM; at Histamine H3 receptor, greater than 10 µM; in test [7], greater than 10 µM; in [8] it was 0.91 µM. Besides, the inhibition constant Ki (in [9]; in [10]; in test [13]; on Adrenergic receptor beta; in test [14]; in test [15]) was greater than 10 µM in each case. The inhibition constant Ki was greater than 10 µM in test [16]; greater than 10 µM in test [17]; greater than 10 µM in test [18]; greater than 10 µM in test [19]; 8.5 µM at Mu-type opioid receptor; greater than 10 µM in test [20]. Further, the values for the inhibition constant (Ki) (in [21]; in [22]; on D(3) dopamine receptor) were 0.34 µM, greater than 10 µM and greater than 10 µM, respectively. Also, the ED10 in the test filed under Rattus norvegicus [11] stood at 0.026 mg/kg. The values for the Kb in the test listed under Rattus norvegicus [12] and in the test listed under Cavia porcellus were 0.000115 µM and 0.0158 µM, respectively. This compound came in with an LED in the test filed under Mus musculus of 30 mg/kg.
Consider `Cc1nccn1CC1CCc2c(c3cccc4c3n2CCO4)C1=O` (racemic), for which the Ki in test [23] is 1300 pM.
As for `Cc1nccn1CC1CCc2c(c3cccc4c3n2CCCC4)C1=O` (single isomer, unassigned; (+)), affinity in test [23] was put at a Ki of 930 pM.
In test [23], `Cc1nc[nH]c1CCC(=O)c1cn2c3c(cccc13)SCC2` had an inhibition constant Ki of 190 pM.
On the same count and under the same terms, the figure for `Cc1[nH]cnc1CCC(=O)c1cn2c3c(cccc13)CCC2` is 75 pM; for `Cc1nccn1CC1CCc2c(c3cccc4c3n2CCCCC4)C1=O` (racemic) it is 1100 pM.
Still for that read-out and setting: the figure for `Cc1[nH]cnc1CCC(=O)c1cn(C)c2ccccc12` is 280 pM; for `Cc1nccn1CC1CCc2c(c3cccc4c3n2CCS4)C1=O` (racemic) it is 770 pM; for `Cc1nccn1CC1CCc2c(c3cccc4c3n2CCCC4)C1=O` (single isomer, unassigned; (-)) it is 640 pM.
In the case of `Cc1nccn1CC1CCc2c(c3ccccc3n2C)C1=O` (stereo not drawn) [ONDANSETRON], the inhibition constant Ki (in [1]; in test [2]; in test [3]; in [4]; in test [5]; on D(1A) dopamine receptor) was greater than 10 µM throughout. Besides, the Ki at D(2) dopamine receptor was greater than 10 µM; in test [6], greater than 10 µM; at Histamine H1 receptor it was greater than 10 µM; at Histamine H3 receptor it was greater than 10 µM; in test [7] it was greater than 10 µM; in test [8] it was 5.1 µM. Also, the inhibition constant (Ki) (in [9]; in test [10]; in [13]; at Adrenergic receptor beta; in [14]; in test [15]) was greater than 10 µM throughout. In addition, the inhibition constant (Ki) in test [16] was greater than 10 µM; in test [17], greater than 10 µM; in test [18], greater than 10 µM; in test [19] it was greater than 10 µM; on Mu-type opioid receptor, 2.9 µM; in test [20], greater than 10 µM. Besides, the inhibitory constant (Ki) in [21] was 0.68 µM; in [22], greater than 10 µM; on D(3) dopamine receptor, greater than 10 µM. In addition, the ED10 in the test filed under Rattus norvegicus [11] was determined as 0.165 mg/kg. For the same compound, the results for the Kb in the test listed under Rattus norvegicus [12] and in the test filed under Cavia porcellus were 0.00102 µM and 0.158 µM, respectively. Further, the LED in the test listed under Mus musculus came out at 3 mg/kg.
In turn, `Cc1nccn1CC1CCc2c(c3cccc4c3n2CC4)C1=O` (racemic) showed a Ki in [23] of 230 pM.
On the same count and under the same terms, the figure for `Cc1nccn1CC1CCc2c(c3cccc4c3n2CCCC4)C1=O` (racemic) is 750 pM; for `Cc1[nH]cnc1CCC(=O)c1cn2c3c(cccc13)CCCC2` it is 330 pM.
